This is an account of results in publication PMC8865373 (Biochemistry, 2021).

Where a SMILES comes first, the peptide text is derived from it. Where no end group is shown, it is not given here. [ ]: non-standard residue; d: D form. pS = N[C@@H](COP(=O)(O)O)C(=O)O

For experiment [1], the target named is T1, TAZ2 domain of CBP (residues 1764–1855) (Mus musculus, UniProt P45481).
T1 sequence (P45481 1764-1855): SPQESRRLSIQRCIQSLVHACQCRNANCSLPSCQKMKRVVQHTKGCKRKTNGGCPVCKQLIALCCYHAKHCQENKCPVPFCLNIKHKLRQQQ
The experiment in a line: Fluorescence anisotropy competition with Alexa594-labeled E7. The class given is binding. As to conditions: ratio of fluorescence anisotropy competition KDs. In outline: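 Tracer: Alexa Fluor 594-labelled E7(1–51) C24A/A50C (dye at position 50), 20 nM, in 20 mM Tris, 50 mM NaCl, 1 mM DTT, pH 7.0. It was pre-bound to 0.8 μM TAZ2 (>90% saturation). Unlabelled E7 peptides were titrated in and the anisotropy decrease read at 590/617 nm. Apparent KD came from a competition fit using the tracer KD from direct TAZ2 titration.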
A general note: In fluorescence polarisation assays a small probe gives low polarisation when free and higher when bound to something large.

For the next experiment, the target named is TAZ2. The conditions noted are these: doubly-phosphorylated peptide; fluorescence anisotropy and NMR spectroscopy; cited from earlier work.

For `CC(C)C[C@H](NC(=O)[C@H](CCC(N)=O)NC(=O)[C@H](CCC(=O)O)NC(=O)[C@H](Cc1ccc(O)cc1)NC(=O)[C@H](CS)NC(=O)[C@H](Cc1ccc(O)cc1)NC(=O)[C@H](CC(C)C)NC(=O)[C@H](CC(=O)O)NC(=O)[C@@H](NC(=O)[C@@H](NC(=O)[C@@H](N)CCC(=O)O)[C@@H](C)O)[C@@H](C)O)C(=O)N[C@@H](CC(N)=O)C(=O)N[C@@H](CC(=O)O)C(=O)N[C@@H](CO)C(=O)N[C@@H](CO)C(=O)N[C@@H](CCC(=O)O)C(=O)N[C@@H](CCC(=O)O)C(=O)N[C@@H](CCC(=O)O)C(=O)N[C@@H](CC(=O)O)C(=O)N[C@@H](CCC(=O)O)C(=O)O` [CR2(18–37)] (H-ETTDLYCYEQLNDSSEEEDE-OH), in experiment [1], the “KD of CR2 relative to the preceding CR1 motif (stronger)” value is “seven-fold”.
Consider “ppE7(1–51): doubly-phosphorylated (S31, S32) HPV16 E7(1–51) peptide (MHGDTPTLHEYMLDLQPETTDLYCYEQLND[pS][pS]EEEDEIDGPAGQAEPDRAH)”, for which the “binding affinity for TAZ2” value on TAZ2 is listed as “low nanomolar range”.
